In ChEMBL document CHEMBL3045286, “Citrus limonoids and their semisynthetic derivatives as antifeedant agents against Spodoptera frugiperda larvae. A structure-activity relationship study” (2002):

The molecules below were run on Spodoptera frugiperda (assay: Antifeedant activity against larvae of Spodoptera frugiperda (fall armyworm) at 100 ppm measured every 30 min for 8 hr by binary choice assay relative to control).
Format: functional
Summary of the method: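 Final-stadium larvae aged […], reared on wheatgerm diet, starved 2 h, then held singly in Petri dishes with control and treatment glass-fiber disks (2.1 cm). All disks carried 100 µL of 0.05 M sucrose. Treatment disks received compound in acetone and control disks acetone alone; disks were dried and weighed before and after. Ten larvae per compound. Feeding index = [(C − T)/(C + T)]%, mean ± SEM, Wilcoxon matched-pairs test.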

Compound | AFI
CC(=O)O[C@H]1C[C@H]2C(C)(C)O[C@H]3CC(=O)OC[C@]32[C@H]2CC[C@@]3(C)[C@@H](c4ccoc4)OC(=O)[C@H]4O[C@]43[C@]12C [EPI-LIMONYL ACETATE] | 26%
CC(=O)O/N=C1\C[C@H]2C(C)(C)OC(=O)C=C[C@]2(C)[C@H]2CC[C@@]3(C)[C@@H](c4ccoc4)OC(=O)[C@H]4O[C@]43[C@]12C [OBACUNONE-7-OXIME ACETATE] | 21%
CC(=O)O[C@H]1CC(=O)OC(C)(C)[C@@H]2C[C@H](O)[C@]3(C)[C@H](CC[C@@]4(C)[C@@H](c5ccoc5)OC(=O)[C@H]5O[C@@]534)[C@@]12C [7-BETA-NOMILOL] | 35%
CC1(C)OC(=O)C=C[C@]2(C)[C@H]3CC[C@@]4(C)[C@@H](c5ccoc5)OC(=O)[C@H]5O[C@]54[C@]3(C)[C@@H](O)C[C@@H]12 [7-BETA-OBACUNOL] | 35%
CC1(C)OC(=O)C=C[C@]2(C)[C@H]3CC[C@@]4(C)[C@@H](c5ccoc5)OC(=O)[C@H]5O[C@]54[C@]3(C)/C(=N/O)C[C@@H]12 [OBACUNONE-7-OXIME] | 25%
CC1(C)OC(=O)CC[C@]2(C)[C@H]3CC[C@@]4(C)[C@@H](c5ccoc5)OC(=O)[C@H]5O[C@]54[C@]3(C)C(=O)C[C@@H]12 [1,2-DIDEHYDRO-OBACUNONE] | 53%
CC1(C)O[C@H]2CC(=O)OC[C@]23[C@H]2CC[C@@]4(C)[C@@H]([C@H]5CCOC5)OC(=O)[C@H]5O[C@]54[C@]2(C)C(=O)C[C@@H]13 [EPI-PERHYDROLIMONIN] | 45%
CC1(C)O[C@H]2CC(=O)OC[C@]23[C@H]2CC[C@@]4(C)[C@@H]([C@@H]5CCOC5)OC(=O)[C@H]5O[C@]54[C@]2(C)C(=O)C[C@@H]13 [PERHYDROLIMONIN] | 29%
CC(=O)O[C@@H]1C[C@H]2C(C)(C)O[C@H]3CC(=O)OC[C@]32[C@H]2CC[C@@]3(C)[C@@H](c4ccoc4)OC(=O)[C@H]4O[C@]43[C@@]21C [LIMONYL ACETATE] | 45%
CC1(C)O[C@H]2CC(=O)OC[C@]23[C@H]2CC[C@@]4(C)[C@@H](c5ccoc5)OC(=O)[C@H]5O[C@]54[C@]2(C)[C@H](O)C[C@@H]13 [LIMONOL] | 68%
CC1(C)OC(=O)C=C[C@]2(C)[C@H]3CC[C@@]4(C)[C@H](c5ccoc5)OC(=O)[C@H]5O[C@]54[C@]3(C)C(=O)C[C@@H]12 [OBACUNONE] | 68%
CC1(C)O[C@H]2CC(=O)OC[C@]23[C@H]2CC[C@@]4(C)[C@H](c5ccoc5)OC(=O)[C@H]5O[C@]54[C@]2(C)C(=O)C[C@@H]13 [LIMONIN] | 87%
CC(=O)O[C@H]1CC(=O)OC(C)(C)[C@@H]2CC(=O)[C@]3(C)[C@H](CC[C@@]4(C)[C@@H](c5ccoc5)OC(=O)[C@H]5O[C@]543)[C@@]12C [NOMILIN] | 56%
CC(=O)O/N=C1\C[C@H]2C(C)(C)O[C@H]3CC(=O)OC[C@]32[C@H]2CC[C@@]3(C)[C@@H](c4ccoc4)OC(=O)[C@H]4O[C@]43[C@]12C [LIMONIN-7-OXIME ACETATE] | 45%
CC(=O)O[C@H]1CC(=O)OC(C)(C)[C@@H]2C[C@@H](O)[C@]3(C)[C@H](CC[C@@]4(C)[C@@H](c5ccoc5)OC(=O)[C@H]5O[C@@]534)[C@@]12C [7-ALPHA-NOMILOL] | 46%
CC(=O)O[C@@H]1C[C@H]2C(C)(C)OC(=O)C=C[C@]2(C)[C@H]2CC[C@@]3(C)[C@@H](c4ccoc4)OC(=O)[C@H]4O[C@]43[C@@]21C [7-ALPHA-OBACUNYL ACETATE] | 24%
CC(=O)O[C@H]1CC(=O)OC(C)(C)[C@@H]2C/C(=N\O)[C@]3(C)[C@H](CC[C@@]4(C)[C@@H](c5ccoc5)OC(=O)[C@H]5O[C@]543)[C@@]12C [NOMILIN-7-OXIME] | 35%
CC(=O)O[C@H]1CC(=O)OC(C)(C)[C@@H]2C[C@H](OC(C)=O)[C@]3(C)[C@H](CC[C@@]4(C)[C@@H](c5ccoc5)OC(=O)[C@H]5O[C@@]534)[C@@]12C [7-BETA-NOMILYL ACETATE] | 46%
CC1(C)O[C@H]2CC(=O)OC[C@]23[C@H]2CC[C@@]4(C)[C@@H](c5ccoc5)OC(=O)[C@H]5O[C@]54[C@]2(C)[C@@H](O)C[C@@H]13 [EPILIMONOL] | 56%
CO/N=C1\C[C@H]2C(C)(C)OC(=O)C[C@H](OC(C)=O)[C@]2(C)[C@H]2CC[C@@]3(C)[C@@H](c4ccoc4)OC(=O)[C@H]4O[C@]43[C@]12C [NOMILIN-7-METHOXIME] | 38%
CC1(C)OC(=O)C=C[C@]2(C)[C@H]3CC[C@@]4(C)[C@@H](c5ccoc5)OC(=O)[C@H]5O[C@]54[C@]3(C)[C@H](O)C[C@@H]12 [7-ALPHA-OBACUNOL] | 53%
CC(=O)O[C@H]1C[C@H]2C(C)(C)OC(=O)C=C[C@]2(C)[C@H]2CC[C@@]3(C)[C@@H](c4ccoc4)OC(=O)[C@H]4O[C@]43[C@]12C [7-BETA-OBACUNYL ACETATE] | 26%
CC(=O)O/N=C1\C[C@H]2C(C)(C)OC(=O)C[C@H](OC(C)=O)[C@]2(C)[C@H]2CC[C@@]3(C)[C@@H](c4ccoc4)OC(=O)[C@H]4O[C@]43[C@]12C [NOMILIN-7-OXIME ACETATE] | 41%
CO/N=C1\C[C@H]2C(C)(C)OC(=O)C=C[C@]2(C)[C@H]2CC[C@@]3(C)[C@@H](c4ccoc4)OC(=O)[C@H]4O[C@]43[C@]12C [OBACUNONE-7-METHOXIME] | 29%
CC1(C)O[C@H]2CC(=O)OC[C@]23[C@H]2CC[C@@]4(C)[C@@H](c5ccoc5)OC(=O)[C@H]5O[C@]54[C@]2(C)/C(=N/O)C[C@@H]13 [LIMONIN-7-OXIME] | 68%
CO/N=C1\C[C@H]2C(C)(C)O[C@H]3CC(=O)OC[C@]32[C@H]2CC[C@@]3(C)[C@@H](c4ccoc4)OC(=O)[C@H]4O[C@]43[C@]12C [LIMONIN-7-METHOXIME] | 76%
